The record followed here is ChEMBL document CHEMBL1151715, “Novel D-xylose derivatives stimulate muscle glucose uptake by activating AMP-activated protein kinase alpha” (J Med Chem, 2008).

Data set [1] can be described thus: Effect on [3H]2-deoxy-D-glucose uptake in human skeletal muscle cells at 150 uM relative to control. It counts as functional.
Data set [2] has as its system L6. The experiment in a line: Increase in GLUT1myc abundance in rat L6 cell membrane at 20 mM after 7 hrs. It counts as functional, cell-based. The method in brief: (§1)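 Myc-tagged GLUT1 or GLUT4 L6 myotubes were preconditioned at 5.5 or 23.0 mM glucose for 24 h, then treated in 10% FCS medium for 7 h (18 h for the 5 µM agent). Insulin was 200 nM for 30 min. Intact cells were labeled with rabbit anti-myc (1:200), fixed in 3% formaldehyde, and given HRP anti-rabbit IgG (1:2000). OPD colour was read at 492 nm.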

The species named for data set [3] is Homo sapiens. The experiment in a line: Activation of 5-AMP-induced AMPKalpha in human skeletal muscle cells assessed as […] phosphorylation at 150 uM relative to control. The method in brief: (§2)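 Primary human skeletal myoblasts from the rectus abdominis of a donor were differentiated into myotubes and treated in medium with 10% (v/v) FCS, 23.0 mM D-glucose and agent, with vehicle controls. Whole-cell lysates were Western blotted for total AMPKα and […]-AMPKα, with ECL detection and densitometry.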

For data set [4], the system named is Serum. The experiment in a line: Protein binding in fetal calf serum at 5 uM. It counts as ADME, cell-free, Bos taurus. The following applies: cattle. The method in brief: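 αMEM with 10% FCS was spiked at 4.6–23.0 µM and held 60 min at 37 °C for total concentration. Samples were ultrafiltered through a 10 kDa cutoff (4400g, 60 min), and the filtrate was hexane-extracted and analysed by LC-MS (SIR m/z 432) for free concentration.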

The subject of data set [5] is L6. The experiment in a line: Inhibition of [3H]2-deoxy-D-glucose uptake in rat L6 cells at 150 uM in presence of 100 nM wortmannin. It counts as functional, cell-based. The method in brief: (§3)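 L6 myotubes at 23 mM D-glucose received 100 nM wortmannin 30 min before the agents. Treatment ran in 10% FCS medium for 7 h (18 h for the 5 µM agent). A 5-min [3H]dGlc uptake (0.1 mM dGlc, 1.3 µCi/mL) in PBS at room temperature followed, with the vehicle basal rate set to 100%.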

The subject of data set [6] is L6. The experiment in a line: Effect on [3H]2-deoxy-D-glucose uptake in rat L6 cells at 5 uM relative to control. It counts as functional, cell-based. Conditions: TDE = time-dependent effect. A digest of the protocol: (§4)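 L6 myotubes were held in αMEM with 2% FCS and 23.0 mM D-glucose for 24 h. They were then treated with increasing concentrations in medium with 10% FCS and 23.0 mM D-glucose for 7 or 18 h; vehicle controls ran 18 h. After washing, uptake was measured with 0.1 mM dGlc plus 1.3 µCi/mL [3H]dGlc in PBS pH 7.4 for 5 min at room temperature. Ice-cold PBS stop, SDS lysis, scintillation counting; basal rate set to 100%.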

Data set [7] deals with L6. The experiment in a line: Increase in GLUT1myc abundance in rat L6 cell membrane at 5 µM after 18 hrs. It counts as functional, cell-based. The method in brief: as §1
Data set [8] concerns L6. The experiment in a line: Effect on [3H]2-deoxy-D-glucose uptake in rat L6 cells at 50 uM relative to control. It counts as functional, cell-based. Conditions: TDE = time-dependent effect. A digest of the protocol: as §4
The subject of data set [9] is L6. The experiment in a line: Increase in GLUT1myc abundance in rat L6 cell membrane at 150 uM after 7 hrs. It counts as functional, cell-based. A digest of the protocol: as §1
In data set [10] the test system is L6. The data set can be described thus: Increase in GLUT1myc abundance in rat L6 cell membrane at 50 uM after 7 hrs. It counts as functional, cell-based. A digest of the protocol: as §1
Data set [11] deals with L6. The experiment in a line: Activation of 5-AMP-induced AMPKalpha in rat L6 cells assessed as […] phosphorylation at 150 uM relative to control in presence of compound C. It counts as cell-based.
For data set [12], the system named is L6. The experiment in a line: Activation of 5-AMP-induced AMPKalpha in rat L6 cells assessed as […] phosphorylation at 150 uM relative to control. It counts as cell-based. A digest of the protocol:
(§5)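 L6 myotubes preconditioned 24 h in αMEM with 2% FCS and 23.0 mM D-glucose, then given fresh medium with 10% (v/v) FCS, 23.0 mM D-glucose and test agent; controls received vehicle. Whole-cell lysates (Tris pH 7.5 with phosphatase and protease inhibitors) were blotted for AMPKα and […]-AMPKα, detected by ECL, and bands quantified by densitometry.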

For data set [13], the system named is L6. The experiment in a line: Effect on [3H]2-deoxy-D-glucose uptake in rat L6 cells at 150 uM relative to control. The following applies: TDE = time-dependent effect. It counts as functional, cell-based. The method in brief:
as §4

The test system of data set [14] is L6. The data set can be described thus: Increase in GLUT4myc abundance in rat L6 cell membrane at 150 uM after 7 hrs. It counts as functional, cell-based. A digest of the protocol:
as §1

The nature of data set [15]: Cytotoxicity against rat L6 cells by MTT assay. It counts as cell-based. A digest of the protocol: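 MTT assay on L6 myotubes after the treatment incubations: MTT at 2 mg/mL in αMEM for 30 min at 37 °C, formazan dissolved in DMSO, absorbance read at 570 nm.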
On the technique in general: Formazan colour is commonly taken as a measure of viable cells.

Data set [16] relates to L6. The data set can be described thus: Effect on [3H]2-deoxy-D-glucose uptake in rat L6 cells at 250 uM relative to control. It counts as functional. The method in brief: as §4
The subject of data set [17] is L6. The data set can be described thus: Inhibition of [3H]2-deoxy-D-glucose uptake in rat L6 cells at 5 uM in presence of 100 nM wortmannin. It counts as functional, cell-based. The method in brief:
as §3

Data set [18] has as its system L6. The experiment in a line: Increase in GLUT1myc abundance in rat L6 cell membrane at 5 uM after 18 hrs.
Data set [19] has as its system L6. The experiment in a line: Activation of 5-AMP-induced AMPKalpha in rat L6 cells assessed as […] phosphorylation at 5 uM relative to control. It counts as cell-based. A digest of the protocol:
as §5

In data set [20] the test system is L6. The data set can be described thus: Increase in GLUT4myc abundance in rat L6 cell membrane at 5 µM after 18 hrs. It counts as functional, cell-based. The method in brief:
as §1

The nature of data set [21]: Effect on [3H]2-deoxy-D-glucose uptake in human skeletal muscle cells at 5 uM relative to control. It counts as functional.
Data set [22] relates to L6. The data set can be described thus: Effect on [3H]2-deoxy-D-glucose uptake in rat L6 cells at 200 uM relative to control. It counts as functional. A digest of the protocol: as §4
The species entered for data set [23] is Homo sapiens. The experiment in a line: Activation of 5-AMP-induced AMPKalpha in human skeletal muscle cells assessed as […] phosphorylation at 5 uM relative to control. A digest of the protocol: as §2
Data set [24] deals with L6. The experiment in a line: Activation of 5-AMP-induced AMPKalpha in rat L6 cells assessed as reduction in hexose transport at 5 uM relative to control in presence of compound C. Also noted: scale not given: the % may be the effect or the level left.
Data set [25] deals with Serum. The experiment in a line: Free concentration in fetal calf serum at 5 uM. Conditions: cattle.
The test system of data set [26] is L6. The data set can be described thus: Effect on [3H]2-deoxy-D-glucose uptake in rat L6 cells at 400 uM relative to control. It counts as functional. A digest of the protocol:
as §4

The subject of data set [27] is L6. The experiment in a line: Effect on [3H]2-deoxy-D-glucose uptake in rat L6 cells at 500 uM relative to control. It counts as functional. The method in brief: as §4
Data set [28] relates to L6. The experiment in a line: Effect on [3H]2-deoxy-D-glucose uptake in rat L6 cells at 1 mM relative to control. It counts as functional. A digest of the protocol: as §4
For data set [29], the system named is L6. The experiment in a line: Activation of 5-AMP-induced AMPKalpha in rat L6 cells assessed as […] phosphorylation at 50 uM relative to control. It counts as cell-based. A digest of the protocol: as §5
Data set [30] in a line: Effect on [3H]2-deoxy-D-glucose uptake in human skeletal muscle cells at 50 uM relative to control. It counts as functional.
Data set [31] concerns L6. The data set can be described thus: Inhibition of [3H]2-deoxy-D-glucose uptake in rat L6 cells at 50 uM in presence of 100 nM wortmannin. It counts as functional, cell-based. The method in brief: as §3
Data set [32] relates to L6. The data set can be described thus: Activation of 5-AMP-induced AMPKalpha in rat L6 cells assessed as […] phosphorylation at 50 uM relative to control in presence of compound C. It counts as cell-based.
The species named for data set [33] is Homo sapiens. The data set can be described thus: Activation of 5-AMP-induced AMPKalpha in human skeletal muscle cells assessed as […] phosphorylation at 50 uM relative to control. A digest of the protocol:
as §2

Data set [34] concerns L6. The data set can be described thus: Increase in GLUT4myc abundance in rat L6 cell membrane at 50 uM after 7 hrs. It counts as functional, cell-based. A digest of the protocol:
as §1

The source made the active and inactive calls.

Regarding `CCSC(SCC)[C@@H]1O[C@H](c2ccccc2)O[C@H](CO)[C@@H]1O`, the “fold change (FC)” value in [1] came out at 1.49; in data set [12], 5.25. In addition, the Activity result in data set [2] (150 uM, in the assay text read “at 150 uM” for “at 20 mM”) was “inactive”; in data set [7], “inactive”; in data set [9], “inactive”; in data set [10], “inactive”. Further, the result in data set [3], in [5] and in data set [14] was Active. Also, the Activity in data set [4] was 98%; in data set [6] it was “tde”; in data set [8], “tde”; in [11], 60%; in data set [13], “tde”.
On to `CCO[C@H]1[C@@H](CO)O[C@@H](c2ccccc2)O[C@H]1C(SCC)SCC`, for which, in data set [15], the MCC worked out at 0.6 mM. Also, the “fold change (FC)” value in data set [16] came to 1.01.
Turning to `CCSC(SCC)[C@@H]1O[C@H](c2ccccc2)O[C@@H]2CO[C@H](c3ccccc3)O[C@@H]21`, the outcome in data set [17], in [20] and in data set [23] was Active. Moreover, the outcome in data set [18], in data set [7], in data set [9] and in data set [10] was inactive. The results for the fold change (FC) in [19], in data set [21] and in [22] were 4.89, 1.59 and 1.06, respectively. The same compound had an MCC in data set [15] of 50 mM. Besides, the Activity entry was “tde” in data set [6], 48.8% in [24], “tde” in data set [8] and “tde” in data set [13]. The same compound registered a free concentration in [25] of 100 nM.
In the case of `O[C@@H]1[C@@H](O)[C@H](ON2CCCCC2)OC[C@H]1O`, in data set [15], the MCC was found to be 1 mM. The “fold change (FC)” value in data set [26] turned out to be 0.94.
In data set [15], `CCS[C@@H]1OC[C@@H](O)[C@H](O)[C@H]1O` showed an MCC of 1 mM. In [27], the “fold change (FC)” value amounted to 0.93.
`O[C@@H]1[C@@H](O)[C@@H](OC2=CC=CCO2)OC[C@H]1O` yielded an MCC in data set [15] of 5 mM. In addition, the “fold change (FC)” value in data set [28] came to 0.99.
In the case of `CCSC(SCC)[C@@H]1O[C@H](c2ccccc2)O[C@H](CO)[C@@H]1OC`, the fold change (FC) in [29] came out at 3.98; in [30] it was 1.4. Further, the Activity result in data set [2] (50 uM, in the assay text read “at 50 uM” for “at 20 mM”) is “inactive”; in data set [7] it was “inactive”; in data set [9], “inactive”; in data set [10] it was “inactive”. For the same compound, the Activity entry was “tde” in data set [6], 69.2% in data set [32], “tde” in data set [8] and “tde” in data set [13]. Further, the result in data set [31], in [33] and in data set [34] was Active.
